Source: ChEMBL document CHEMBL5252514, “Conopeptide-Derived κ-Opioid Agonists (Conorphins): Potent, Selective, and Metabolic Stable Dynorphin A Mimetics with Antinociceptive Properties” (J Med Chem, 2016)
Where a SMILES comes first, the peptide text is derived from it.

Target: Kappa-type opioid receptor (Homo sapiens, UniProt P41145)
Test: Displacement of [3H]U69593 from human kappa opioid receptor expressed in CHO-K1 cells incubated for 1 hr by 1450 microbeta scintillation counter analysis
Type: cell-based
Method in brief: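 Membranes from transiently KOR-transfected CHO-K1 cells (~2 µg/well) used in SPA with 3H-U69,593 (1 nM). Competitor ranged 1 pM–10 µM in 50 mM Tris-HCl pH 7.4, 5 mM MgCl2, 0.1% BSA. Incubated 1 h at room temperature with shaking. Nonspecific binding defined with 10 µM dynorphin A. Sigmoidal dose-response fit; at least three independent experiments in triplicate.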

Kappa-type opioid receptor, sequence (P41145 whole entry): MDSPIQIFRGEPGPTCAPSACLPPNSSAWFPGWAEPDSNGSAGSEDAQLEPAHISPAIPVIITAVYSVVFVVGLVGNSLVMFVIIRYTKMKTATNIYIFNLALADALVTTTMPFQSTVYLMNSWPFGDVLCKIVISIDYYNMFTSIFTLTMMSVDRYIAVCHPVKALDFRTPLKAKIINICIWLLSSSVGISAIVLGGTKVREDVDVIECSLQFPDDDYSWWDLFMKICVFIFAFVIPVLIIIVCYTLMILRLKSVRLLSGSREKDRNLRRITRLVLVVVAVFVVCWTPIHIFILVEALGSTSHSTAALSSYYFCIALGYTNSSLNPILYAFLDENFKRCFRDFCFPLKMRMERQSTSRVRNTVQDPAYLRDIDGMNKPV

Structure (SMILES)	Ki [µM]
N=C(N)NCCC[C@@H](NC(=O)[C@@H](CCCNC(=N)N)NC(=O)[C@@H]1CCCN1C(=O)c1ccccc1)C(=O)N[C@@H](CCC(N)=O)C(=O)N[C@@H](CC1CCCCC1)C(=O)N[C@H]1CSCSC[C@@H](C(N)=O)NC1=O	0.0158
N=C(N)NCCC[C@@H](NC(=O)[C@@H]1CCC(=O)N1)C(=O)N[C@H](CCCNC(=N)N)C(=O)N[C@@H](CCC(N)=O)C(=O)N[C@@H](CC1CCCCC1)C(=O)N[C@H]1CCSSCC[C@@H](C(N)=O)NC1=O	0.241
N=C(N)NCCC[C@@H](NC(=O)[C@@H](CCCNC(=N)N)NC(=O)[C@@H]1CCCN1C(=O)c1ccccc1)C(=O)N[C@@H](CC1CCCCC1)C(=O)N[C@H]1CSSCC(C(N)=O)NC1=O (single isomer, unassigned)	0.06
CC[C@H](C)[C@H](NC(=O)[C@H](CCC(N)=O)NC(=O)[C@H](CCCCN)NC(=O)[C@H](CCCNC(=N)N)NC(=O)[C@@H]1CSSC[C@H](NC(=O)[C@@H](N)CC(N)=O)C(=O)N1)C(=O)N[C@H]1CSSC[C@@H](C(N)=O)NC1=O (HELM PEPTIDE1{N.C.C.R.K.Q.I.C.C.[am]}$PEPTIDE1,PEPTIDE1,2:R3-3:R3|PEPTIDE1,PEPTIDE1,8:R3-9:R3$$$V2.0)	0.208
N=C(N)NCCC[C@@H](NC(=O)Cc1ccc(F)cc1)C(=O)N[C@H](CCCNC(=N)N)C(=O)N[C@@H](CCC(N)=O)C(=O)N[C@@H](CC1CCCCC1)C(=O)N[C@H]1CSSC[C@@H](C(N)=O)NC1=O	0.0012
CC[C@H](C)[C@H](NC(=O)[C@H](CCC(N)=O)NC(=O)[C@H](CCCNC(=N)N)NC(=O)[C@H](CCCCN)NC(=O)[C@@H]1CSSC[C@H](NC(=O)[C@@H](N)CC(N)=O)C(=O)N1)C(=O)N[C@H]1CSSC[C@@H](C(N)=O)NC1=O (HELM PEPTIDE1{N.C.C.K.R.Q.I.C.C.[am]}$PEPTIDE1,PEPTIDE1,2:R3-3:R3|PEPTIDE1,PEPTIDE1,8:R3-9:R3$$$V2.0)	0.426
N=C(N)NCCC[C@@H](NC(=O)[C@@H](CCCNC(=N)N)NC(=O)[C@@H]1CCCN1C(=O)c1ccccc1)C(=O)N[C@@H](CCC(N)=O)C(=O)N[C@@H](CC1CCCCC1)C(N)=O	22.5
N=C(N)NCCC[C@@H](NC(=O)Cc1cccc(Br)c1)C(=O)N[C@H](CCCNC(=N)N)C(=O)N[C@@H](CCC(N)=O)C(=O)N[C@@H](CC1CCCCC1)C(=O)N[C@H]1CSSC[C@@H](C(N)=O)NC1=O	0.0012
N=C(N)NCCC[C@@H](NC(=O)[C@@H](CCCNC(=N)N)NC(=O)[C@@H]1CCCN1C(=O)c1ccc([N+](=O)[O-])cc1)C(=O)N[C@@H](CCC(N)=O)C(=O)N[C@@H](CS)C(=O)N[C@@H](CC1CCCCC1)C(=O)N[C@H]1CSSC[C@@H](C(N)=O)NC1=O	0.0022
N=C(N)NCCC[C@@H](NC(=O)c1cccc(Br)c1)C(=O)N[C@H](CCCNC(=N)N)C(=O)N[C@@H](CCC(N)=O)C(=O)N[C@@H](CC1CCCCC1)C(=O)N[C@H]1CSSC[C@@H](C(N)=O)NC1=O	0.0053
N=C(N)NCCC[C@@H](NC(=O)c1cccc(Cl)c1)C(=O)N[C@H](CCCNC(=N)N)C(=O)N[C@@H](CCC(N)=O)C(=O)N[C@@H](CC1CCCCC1)C(=O)N[C@H]1CSSC[C@@H](C(N)=O)NC1=O	0.0067
CC(C)[C@H](NC(=O)[C@H](CCC(N)=O)NC(=O)[C@H](CCCNC(=N)N)NC(=O)[C@H](CCCNC(=N)N)NC(=O)[C@@H]1CSSC[C@H](NC(=O)[C@@H](N)CC(N)=O)C(=O)N1)C(=O)N[C@H]1CSSC[C@@H](C(N)=O)NC1=O (HELM PEPTIDE1{N.C.C.R.R.Q.V.C.C.[am]}$PEPTIDE1,PEPTIDE1,2:R3-3:R3|PEPTIDE1,PEPTIDE1,8:R3-9:R3$$$V2.0)	0.664
N=C(N)NCCC[C@@H](NC(=O)Cc1cccc(Cl)c1)C(=O)N[C@H](CCCNC(=N)N)C(=O)N[C@@H](CCC(N)=O)C(=O)N[C@@H](CC1CCCCC1)C(=O)N[C@H]1CSSC[C@@H](C(N)=O)NC1=O	0.0021
N=C(N)NCCC[C@@H](NC(=O)[C@@H](CCCNC(=N)N)NC(=O)[C@@H]1CCCN1C(=O)c1ccccc1)C(=O)N[C@@H](CCCCN)C(=O)N[C@@H](CC1CCCCC1)C(=O)N[C@H]1CSSC[C@@H](C(N)=O)NC1=O	0.00059
